ChEMBL document CHEMBL1938355, “Antimycobacterial activities of 5-alkyl (or halo)-3'-substituted pyrimidine nucleoside analogs” (Bioorg Med Chem Lett, 2012)
Converted amounts (≈) assume the structure as drawn. The source made the active and inactive calls. The rule behind the calls is not given here.

How the values were obtained:
[1] = Cytotoxicity against human HuH7 cells by [3H]thymidine incorporation assay; assay type: cell-based, Huh-7
[2] = Cytotoxicity against human HuH7 cells by XTT assay; assay type: cell-based, Huh-7
[3] = tested on: Mycobacterium tuberculosis; assay: Antimycobacterial activity against Mycobacterium tuberculosis H37Ra assessed as growth inhibition at 0.5 to 100 ug/ml by microplate alamar blue assay; assay type: functional, organism-based
Summary of the method: (§1)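 Strains obtained from ATCC. Tested by microplate alamar blue assay. Compounds made up as 10 mg/mL DMSO stocks, then serially diluted in 7H9GC medium. Final test concentrations were 100, 50, 25, 10, 5, 1 and 0.5, each in triplicate. Experiments were run twice, and mean percent growth inhibition is reported.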

Mycobacterium avium [4] = assay: Antimycobacterial activity against Mycobacterium avium ATCC 25291 assessed as growth inhibition at 0.5 to 100 ug/ml by microplate alamar blue assay; assay type: functional; details: Mycobacterium avium subsp. avium ATCC 25291
Summary of the method: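 M. avium ATCC 25291 (ATCC stock) in 7H9GC medium, microplate alamar blue read-out. Compounds dissolved in DMSO at 10 mg/mL (stock), diluted in medium to final 100, 50, 25, 10, 5, 1 and 0.5 µg/mL, each in triplicate. Two independent experiments; mean percent growth inhibition reported, SD within 10% of mean.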

Huh-7 [5] = assay: Cytotoxicity against human HuH7 cells up to 100 ug/ml by XTT assay; assay type: cell-based
Huh-7 [6] = assay: Cytotoxicity against human HuH7 cells up to 100 ug/ml by [3H]thymidine incorporation assay; assay type: cell-based
[7] = tested on: Mycobacterium tuberculosis; assay: Antimycobacterial activity against Mycobacterium tuberculosis H37Ra assessed as growth inhibition at 100 ug/ml by microplate alamar blue assay; assay type: functional; details: read-out: GI; summary of the method: as §1
Mycobacterium avium [8] = assay: Antimycobacterial activity against Mycobacterium avium ATCC 25291 assessed as growth inhibition at 2 ug/ml by microplate alamar blue assay; assay type: functional, Mycobacterium avium subsp. avium ATCC 25291; details: read-out: GI
Mycobacterium avium [9] = assay: Antimycobacterial activity against Mycobacterium avium ATCC 25291 assessed as growth inhibition at 100 ug/ml by microplate alamar blue assay; assay type: functional, Mycobacterium avium subsp. avium ATCC 25291; details: read-out: GI; summary of the method: as §1
Mycobacterium avium [10] = assay: Antimycobacterial activity against Mycobacterium avium ATCC 25291 assessed as growth inhibition at 10 ug/ml by microplate alamar blue assay; assay type: functional, Mycobacterium avium subsp. avium ATCC 25291; details: read-out: GI; summary of the method: as §1
[11] = tested on: Mycobacterium tuberculosis; assay: Antimycobacterial activity against Mycobacterium tuberculosis H37Ra assessed as growth inhibition at 5 ug/ml by microplate alamar blue assay; assay type: functional; details: read-out: GI; summary of the method: as §1
[12] = tested on: Mycobacterium tuberculosis; assay: Antimycobacterial activity against Mycobacterium tuberculosis H37Ra assessed as growth inhibition at 15 to 20 ug/ml by microplate alamar blue assay; assay type: functional
[13] = tested on: Mycobacterium tuberculosis; assay: Antimycobacterial activity against Mycobacterium tuberculosis H37Ra assessed as growth inhibition at 50 ug/ml by microplate alamar blue assay; assay type: functional; details: read-out: GI; summary of the method: as §1
[14] = tested on: Mycobacterium tuberculosis; assay: Antimycobacterial activity against Mycobacterium tuberculosis H37Ra assessed as growth inhibition at 10 ug/ml by microplate alamar blue assay; assay type: functional; details: read-out: GI; summary of the method: as §1
Mycobacterium avium [15] = assay: Antimycobacterial activity against Mycobacterium avium ATCC 25291 assessed as growth inhibition at 50 ug/ml by microplate alamar blue assay; assay type: functional, Mycobacterium avium subsp. avium ATCC 25291; details: read-out: GI; summary of the method: as §1
[16] = tested on: Mycobacterium tuberculosis; assay: Antimycobacterial activity against Mycobacterium tuberculosis H37Ra by microplate alamar blue assay; assay type: functional
Mycobacterium avium [17] = assay: Antimycobacterial activity against Mycobacterium avium ATCC 25291 by microplate alamar blue assay; assay type: functional, Mycobacterium avium subsp. avium ATCC 25291
[18] = tested on: Mycobacterium tuberculosis; assay: Antimycobacterial activity against Mycobacterium tuberculosis H37Ra assessed as growth inhibition at 0.5 to 1 ug/ml by microplate alamar blue assay; assay type: functional; summary of the method: as §1

Structure (SMILES) | CC50 [1] [µg/mL] | CC50 [2] [µg/mL] | growth inhibition (GI) [3] | growth inhibition (GI) (Mycobacterium avium [4]) | Activity (Huh-7 [5]) | Activity (Huh-7 [6]) | also measured
CCc1cn([C@H]2CC[C@@H](CO)O2)c(=O)[nH]c1=O | > 100 | > 100 | inactive | inactive | Non-toxic | Non-toxic | 
[N-]=[N+]=N[C@H]1C[C@H](n2cc(Br)c(=O)[nH]c2=O)O[C@@H]1CO | > 100 | > 100 |  | inactive | Non-toxic | Non-toxic | inhibition of growth at 100 µg/mL [7]: 30%
CCc1cn([C@H]2C[C@H](I)[C@@H](CO)O2)c(=O)[nH]c1=O | > 100 | > 100 | inactive | inactive | Non-toxic | Non-toxic | 
CC[C@H]1OC(=O)[C@H](C)[C@@H](O[C@H]2C[C@@](C)(OC)[C@@H](O)[C@H](C)O2)[C@H](C)[C@@H](O[C@@H]2O[C@H](C)C[C@H](N(C)C)[C@H]2O)[C@](C)(OC)C[C@@H](C)C(=O)[C@H](C)[C@@H](O)[C@]1(C)O [CLARITHROMYCIN] |  |  |  |  |  |  | inhibition of growth at 2 µg/mL (Mycobacterium avium [8]): 100%
O=c1[nH]c(=O)n([C@H]2C[C@H](F)[C@@H](CO)O2)cc1C(F)(F)F | > 100 | > 100 | inactive |  | Non-toxic | Non-toxic | inhibition of growth at 100 µg/mL (Mycobacterium avium [9]): 25%
N[C@@H]1CONC1=O [CYCLOSERINE] |  |  |  |  |  |  | inhibition of growth at 10 µg/mL (Mycobacterium avium [10]): 15%; inhibition of growth at 5 µg/mL [11]: 50%; growth inhibition (GI) [12]: 80%; inhibition of growth at 100 µg/mL (Mycobacterium avium [9]): 100%; inhibition of growth at 50 µg/mL [13]: 100%; inhibition of growth at 10 µg/mL [14]: 60%; inhibition of growth at 50 µg/mL (Mycobacterium avium [15]): 100%; MIC50 [16]: 5 µg/mL (≈ 49 µM)
CCc1cn([C@H]2C[C@@H](O)[C@@H](CO)O2)c(=O)[nH]c1=O | > 100 | > 100 | inactive | inactive | Non-toxic | Non-toxic | 
[N-]=[N+]=N[C@H]1C[C@H](n2cc(F)c(=O)[nH]c2=O)O[C@@H]1CO | > 100 | > 100 | inactive | inactive | Non-toxic | Non-toxic | 
[N-]=[N+]=N[C@H]1C[C@H](n2cc(Cl)c(=O)[nH]c2=O)O[C@@H]1CO | > 100 | > 100 |  | inactive | Non-toxic | Non-toxic | inhibition of growth at 100 µg/mL [7]: 50%
CCc1cn([C@H]2C[C@H](F)[C@@H](CO)O2)c(=O)[nH]c1=O | > 100 | > 100 | inactive | inactive | Non-toxic | Non-toxic | 
Cc1cn([C@H]2C[C@H](N)[C@@H](CO)O2)c(=O)[nH]c1=O [3-AMINO- 3-DEOXYTHYMIDINE] | > 100 | > 100 | inactive | inactive | Non-toxic | Non-toxic | 
CCc1cn([C@H]2C[C@H](N=[N+]=[N-])[C@@H](CO)O2)c(=O)[nH]c1=O | > 100 | > 100 |  |  | Non-toxic | Non-toxic | inhibition of growth at 10 µg/mL (Mycobacterium avium [10]): 50%; inhibition of growth at 100 µg/mL (Mycobacterium avium [9]): 100%; inhibition of growth at 50 µg/mL [13]: 60%; inhibition of growth at 100 µg/mL [7]: 60%; inhibition of growth at 10 µg/mL [14]: 50%; inhibition of growth at 50 µg/mL (Mycobacterium avium [15]): 60%; MIC50 (Mycobacterium avium [17]): 10 µg/mL (≈ 35.6 µM); MIC50 [16]: 10 µg/mL (≈ 35.6 µM)
CO[C@H]1/C=C/O[C@@]2(C)Oc3c(C)c(O)c4c(O)c(c(/C=N/N5CCN(C)CC5)c(O)c4c3C2=O)NC(=O)/C(C)=C\C=C\[C@H](C)[C@H](O)[C@@H](C)[C@@H](O)[C@@H](C)[C@H](OC(C)=O)[C@@H]1C [RIFAMPIN] |  |  |  |  |  |  | growth inhibition (GI) [18]: 100%; inhibition of growth at 2 µg/mL (Mycobacterium avium [8]): 90%
